Data published in ChEMBL document CHEMBL1926598, “Synthesis, anti-inflammatory activity and ulcerogenic liability of novel nitric oxide donating/chalcone hybrids” (Bioorg Med Chem, 2012).

Columns and labels:
[1] = tested on: Rattus norvegicus; assay: Antiinflammatory activity in albino rat assessed as inhibition of carrageenan-induced paw edema at 100 mg/kg, po administered 30 mins prior to challenge measured after 1 hr relative to untreated control; assay type: functional
Procedure, shortened: (§1)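 Adult male albino rats (120–140 g), groups of four, fasted 24 h with water allowed. Test compound suspended in 0.5% w/v CMC in water, given orally at 100 mg/kg; controls received CMC alone. After 30 min, 0.1 mL of 1% carrageenan in saline injected subplantar into right hind paw, saline into left. Paw thickness measured by caliper; % inhibition = [(VR−VL)control − (VR−VL)treated]/(VR−VL)control ×100; one-way ANOVA versus control.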

[2] = Induction of nitric oxide release at 0.1 mM after 4 hrs in phosphate buffer at pH 7.4 by Griess assay; assay type: physicochemical; settings: pH 7.4, 4 h, 100 µM
Procedure, shortened: (§2)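 Compound at a final 10^-4 M with 0.5 mM N-acetylcysteine in phosphate buffer pH 7.4 at 37 °C. Reaction mixture treated with Griess reagent (sulfanilamide, N-naphthylethylenediamine, phosphoric acid), 10 min at room temperature, absorbance read at 546 nm. Sodium nitrite standards (10–80 nmol/mL) used for calibration. NO reported as mol/mol, n = 4 reaction mixtures.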

[3] = tested on: Rattus norvegicus; assay: Antiinflammatory activity in albino rat assessed as inhibition of carrageenan-induced paw edema at 100 mg/kg, po administered 30 mins prior to challenge measured after 5 hrs relative to untreated control; assay type: functional; procedure, shortened: as §1
[4] = Induction of nitric oxide release at 0.1 mM after 1 hr in phosphate buffer at pH 7.4 by Griess assay; assay type: physicochemical; settings: pH 7.4, 1 h, 100 µM; procedure, shortened: as §2
[5] = tested on: Rattus norvegicus; assay: Antiinflammatory activity in albino rat assessed as inhibition of carrageenan-induced paw edema at 100 mg/kg, po administered 30 mins prior to challenge measured after 3 hrs relative to indomethacin; assay type: functional; design: scale not given: the % may be the effect or the level left
Procedure, shortened: (§3)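 Carrageenan paw edema in male albino rats (120–140 g, n = 4, fasted 24 h), compound 100 mg/kg po in 0.5% CMC 30 min before subplantar 1% carrageenan (0.1 mL). Percent edema inhibition at the stated hour from right minus left paw thickness versus the CMC control, then expressed as a percentage of the indomethacin (100 mg/kg) response at the same time.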

[6] = Induction of nitric oxide release at 0.1 mM in 0.1 N HCl buffer at pH 1.0 by Griess assay; assay type: physicochemical; settings: pH 1, 100 µM
Procedure, shortened: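 Griess procedure as at neutral pH, but in 0.1 N HCl pH 1 in place of phosphate buffer. Compound at a final 10^-4 M with N-acetylcysteine, 37 °C. Absorbance read at 546 nm against sodium nitrite standards (10–80 nmol/mL). Release expressed relative to a theoretical 1 mol NO/mol compound.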

[7] = tested on: Rattus norvegicus; assay: Gastric toxicity in albino rat assessed as structural damage in mucosal membrane at 100 mg/kg, po after 5 hrs by hematoxylin and eosin staining; assay type: organism-based; design: dose 100 mg/kg, route oral; settings: in vivo
Procedure, shortened: (§4)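 Stomach sections from control and treated rats were dewaxed and hydrated through graded alcohols. They were stained with haematoxylin 5–7 min, differentiated 5–10 s in 1% HCl in 70% alcohol, then stained with 1% eosin for 10 min. Mucosa of the fundic stomach was examined by light microscopy.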

[8] = tested on: Rattus norvegicus; assay: Gastric toxicity in albino rat assessed as ulcer index at 100 mg/kg, po after 5 hrs; assay type: organism-based; design: dose 100 mg/kg, route oral; settings: in vivo
Procedure, shortened: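 Rats dosed orally at 100 mg/kg in 0.5% CMC (n = 4). Stomach lesions counted and graded by area: level I <1 mm², II 1–3 mm², III >3 mm². Ulcer index = 1×(level I count) + 2×(level II) + 3×(level III). Mean ± SEM; one-way ANOVA versus control.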

[9] = Induction of nitric oxide release at 0.1 mM after 3 hrs in phosphate buffer at pH 7.4 by Griess assay; assay type: physicochemical; settings: pH 7.4, 3 h, 100 µM; procedure, shortened: as §2
[10] = tested on: Rattus norvegicus; assay: Antiinflammatory activity in albino rat assessed as inhibition of carrageenan-induced paw edema at 100 mg/kg, po administered 30 mins prior to challenge measured after 3 hrs relative to untreated control; assay type: functional; procedure, shortened: as §1
[11] = Induction of nitric oxide release at 0.1 mM after 6 hrs in phosphate buffer at pH 7.4 by Griess assay; assay type: physicochemical; settings: pH 7.4, 6 h, 100 µM; procedure, shortened: as §2
[12] = Induction of nitric oxide release at 0.1 mM after 2 hrs in phosphate buffer at pH 7.4 by Griess assay; assay type: physicochemical; settings: pH 7.4, 2 h, 100 µM; procedure, shortened: as §2
[13] = Induction of nitric oxide release at 0.1 mM after 5 hrs in phosphate buffer at pH 7.4 by Griess assay; assay type: physicochemical; settings: pH 7.4, 5 h, 100 µM; procedure, shortened: as §2
[14] = tested on: Rattus norvegicus; assay: Antiinflammatory activity in albino rat assessed as inhibition of carrageenan-induced paw edema at 100 mg/kg, po administered 30 mins prior to challenge measured after 2 hrs relative to untreated control; assay type: functional; procedure, shortened: as §1
[15] = tested on: Rattus norvegicus; assay: Gastric toxicity in albino rat assessed as loss of mucosal membrane at the area of ulceration at 100 mg/kg, po after 5 hrs by hematoxylin and eosin staining; assay type: organism-based; design: dose 100 mg/kg, route oral; settings: in vivo; procedure, shortened: as §4
[16] = tested on: Rattus norvegicus; assay: Antiinflammatory activity in albino rat assessed as inhibition of carrageenan-induced paw edema at 100 mg/kg, po administered 30 mins prior to challenge measured after 4 hrs relative to untreated control; assay type: functional; procedure, shortened: as §1
[17] = tested on: Rattus norvegicus; assay: Antiinflammatory activity in albino rat assessed as inhibition of carrageenan-induced paw edema at 100 mg/kg, po administered 30 mins prior to challenge measured after 4 hrs relative to indomethacin; assay type: functional; design: scale not given: the % may be the effect or the level left; procedure, shortened: as §3
[18] = tested on: Rattus norvegicus; assay: Gastric toxicity in albino rat assessed as vasodilation of blood capillaries at 100 mg/kg, po after 5 hrs by hematoxylin and eosin staining; assay type: organism-based; design: dose 100 mg/kg, route oral; settings: in vivo; procedure, shortened: as §4
[19] = tested on: Rattus norvegicus; assay: Gastric toxicity in albino rat assessed as edema at 100 mg/kg, po after 5 hrs by hematoxylin and eosin staining; assay type: organism-based; design: dose 100 mg/kg, route oral; settings: in vivo; procedure, shortened: as §4
[20] = tested on: Rattus norvegicus; assay: Gastric toxicity in albino rat assessed as abnormal morphology of fundic gland at 100 mg/kg, po after 5 hrs by hematoxylin and eosin staining; assay type: organism-based; design: dose 100 mg/kg, route oral; settings: in vivo; procedure, shortened: as §4
[21] = tested on: Rattus norvegicus; assay: Gastric toxicity in albino rat assessed as capillary inflammatory cells appearance at 100 mg/kg, po after 5 hrs by hematoxylin and eosin staining; assay type: organism-based; design: dose 100 mg/kg, route oral; settings: in vivo; procedure, shortened: as §4
[22] = tested on: Rattus norvegicus; assay: Gastric toxicity in albino rat assessed as degeneration of fundic gland at 100 mg/kg, po after 5 hrs by hematoxylin and eosin staining; assay type: organism-based; design: dose 100 mg/kg, route oral; settings: in vivo; procedure, shortened: as §4
[23] = tested on: Rattus norvegicus; assay: Gastric toxicity in albino rat assessed as apoptotic glandular epithelial cells appearance at 100 mg/kg, po after 5 hrs by hematoxylin and eosin staining; assay type: organism-based, Epithelial cell; design: dose 100 mg/kg, route oral; settings: in vivo; procedure, shortened: as §4

Row | Activity [2] [mol/mol] | Activity [4] [mol/mol] | Activity [6] | Activity [9] [mol/mol] | Activity [11] [mol/mol] | Activity [12] [mol/mol] | Activity [13] [mol/mol] | SMILES | inhibition in vivo at 100 mg/kg [1] [%] | inhibition in vivo at 100 mg/kg [3] [%] | Activity [5] [%] | UI [8] | inhibition in vivo at 100 mg/kg [10] [%] | inhibition in vivo at 100 mg/kg [14] [%] | inhibition in vivo at 100 mg/kg [16] [%] | further results
1 | 0.73 | 0.32 | Not Active | 0.54 | 0.73 | 0.37 | 0.75 | O=C(CO[N+](=O)[O-])Nc1ccc(C(=O)/C=C/c2ccc(Cl)cc2)cc1 | 42 | 60 | 89 | 2.5 | 69 | 57 | 67 | Activity [18]: Non-toxic; Activity [19]: Non-toxic; Activity [20]: Non-toxic
2 | 0.28 | 0.1 | Not Active | 0.12 | 0.13 | 0.12 | 0.14 | C/C(=N/O)c1ccc(OCC(=O)Nc2ccc(C(=O)/C=C/c3ccco3)cc2)cc1 | 36 | 42 | 64 | 4.8 | 49 | 44 | 48 | –
3 | 1.295 | 0.55 | Not Active | 1.22 | 0.87 | 0.98 | 1.5 | O=C(COCc1c(-c2ccccc2)no[n+]1[O-])Nc1ccc(C(=O)/C=C/c2ccc(Cl)cc2)cc1 | 38 | 62 | – | 1 | 66 | 48 | 75 | Activity [7]: Non-toxic; Activity [17]: 91%; Activity [21]: Non-toxic
4 | 0.482 | 0.11 | Not Active | 0.47 | 0.3 | 0.27 | 0.52 | COc1ccc(/C=C/C(=O)c2ccc(NC(=O)COCc3c(-c4ccccc4)no[n+]3[O-])cc2)cc1 | 30 | 49 | 73 | 2 | 56 | 42 | 55 | –
5 | 0.64 | 0.39 | Not Active | 0.6 | 0.67 | 0.45 | 0.73 | O=C(CO[N+](=O)[O-])Nc1ccc(C(=O)/C=C/c2ccc3c(c2)OCO3)cc1 | 38 | 54 | 79 | 3 | 61 | 45 | 55 | –
6 | 0.31 | 0.14 | Not Active | 0.25 | 0.24 | 0.16 | 0.26 | C/C(=N/O)c1ccc(OCC(=O)Nc2ccc(C(=O)/C=C/c3ccc4c(c3)OCO4)cc2)cc1 | 40 | 44 | 77 | 4 | 59 | 49 | 52 | –

The next lines start with the compound.

Row | SMILES | Activity [2] [mol/mol] | Activity [4] [mol/mol] | Activity [6] | Activity [9] [mol/mol] | Activity [11] [mol/mol] | Activity [12] [mol/mol] | Activity [13] [mol/mol] | inhibition in vivo at 100 mg/kg [1] [%] | inhibition in vivo at 100 mg/kg [3] [%] | Activity [5] [%] | UI [8] | inhibition in vivo at 100 mg/kg [10] [%] | inhibition in vivo at 100 mg/kg [14] [%] | inhibition in vivo at 100 mg/kg [16] [%] | further results
7 | CC(O[N+](=O)[O-])C(=O)Nc1ccc(C(=O)/C=C/c2ccc(Cl)cc2)cc1 (configuration not stated) | 0.35 | 0.13 | Not Active | 0.46 | 0.16 | 0.16 | 0.28 | 45 | 56 | 80 | 3.5 | 62 | 55 | 61 | Activity [7]: Toxic; Activity [15]: Toxic
8 | O=C(COCc1c(-c2ccccc2)no[n+]1[O-])Nc1ccc(C(=O)/C=C/c2ccc3c(c2)OCO3)cc1 | 0.89 | 0.5 | Not Active | 0.86 | 0.75 | 0.71 | 1.26 | 34 | 70 | – | 1.3 | 62 | 55 | 72 | Activity [17]: 87%
9 | O=C(COCc1c(-c2ccccc2)no[n+]1[O-])Nc1ccc(C(=O)/C=C/c2ccco2)cc1 | 0.499 | 0.16 | Not Active | 0.4 | 0.54 | 0.23 | 0.65 | 30 | 49 | 76 | 2.5 | 59 | 45 | 58 | –
10 | COc1ccc2c(c1)c(CC(=O)O)c(C)n2C(=O)c1ccc(Cl)cc1 [INDOMETHACIN] | – | – | – | – | – | – | – | 56 | 87 | – | 45.5 | 78 | 70 | 83 | Activity [22]: Toxic; Activity [23]: Toxic; Activity [15]: Toxic; Activity [21]: Toxic
11 | CC(O[N+](=O)[O-])C(=O)Nc1ccc(C(=O)/C=C/c2ccco2)cc1 (configuration not stated) | 0.13 | 0.09 | Not Active | 0.38 | 0.09 | 0.11 | 0.11 | 41 | 49 | 69 | 5.7 | 54 | 48 | 49 | –
